Assay results collected from several papers.
Lines come from different studies, so protocols differ.
Target: MAP kinase-interacting serine/threonine-protein kinase 2 (MKNK2, Homo sapiens, UniProt Q9HBH9)

Structure (SMILES)	assay	setting	remaining binding
N[C@H]1CCN(c2nccc(-c3cnn4ncccc34)n2)C1	binding	1 µM	21%
CNC(=O)[C@@H]1CC[C@@H](n2c(-c3ccc4cnccc4c3)nc3ccc(C(=O)NCc4cccc(C(N)=O)c4)cc32)C1	binding, competition with immobilised ligand	1 µM	100%
O=C(c1ccc(Nc2ncc(Cl)c(-c3ccc(Cl)s3)n2)cc1)N1CCC(N2CCCC2)CC1	binding, competition with immobilised ligand	1 µM	4.2%
COc1cnc(Nc2cccc(S(N)(=O)=O)c2)nc1N1CCN(c2ccccc2)CC1	binding, competition with immobilised ligand	1 µM	59%
N#Cc1ccccc1CSc1nnc2c(n1)[nH]c1ccccc12	binding, competition with immobilised ligand	10 µM	95%
Cn1nc(C(F)(F)F)cc1-c1cnc(N2CCc3cc(S(=O)(=O)Nc4c(F)cc(Cl)cc4F)cc(N4CCCC4=O)c32)nc1	cell-free assay, competition with immobilised ligand	1 µM	94%
c1cnn2ncc(-c3ccnc(N4CCC45COC5)n3)c2c1	binding	1 µM	3.3%
CC(C)(C)c1ccc(-c2nc(CBr)nn2-c2cccc(O)c2)cc1	cell-free assay, competition with immobilised ligand	10 µM	62%
COc1cc(C(=O)N2CCC(N3CCN(C)CC3)CC2)ccc1Nc1ncc2c(n1)N(C)c1ccccc1C(=O)N2C	binding, competition with immobilised ligand	10 µM	1.2%
COc1ccnn2ncc(-c3ccnc(N(C)C)n3)c12	binding	1 µM	78%
CO[C@@H](C)c1c(Nc2ccc([C@H](N(C)C(=O)C3CCS(=O)(=O)CC3)C(F)(F)F)cc2)cnc2cc(Cl)nn12	cell-free assay, competition with immobilised ligand	1 µM	100%
F[C@@H]1CCN(c2nccc(-c3cnn4ncccc34)n2)C1	binding	1 µM	68%
O=C(Nc1c[nH]nc1C(=O)NC1CCNCC1)c1cc(F)cc(F)c1	binding, competition with immobilised ligand	1 µM	100%
CN(c1ccnc(CNc2nc(Nc3ccc4c(c3)CC(=O)N4)ncc2C(F)(F)F)n1)S(C)(=O)=O	cell-free assay, competition with immobilised ligand	1 µM	91%
C=CC(=O)N1CCC(C(=O)NCC(=O)N2CCN(c3nc(-c4cnc(N)nc4C(F)F)nc(N4CCOCC4)n3)CC2)CC1	binding, competition with immobilised ligand	1 µM	100%
CN(c1nccc(-c2cnn3ncccc23)n1)C1CC1	binding	1 µM	77%
O=C(O)c1cc(-c2ccc(C3CCNCC3)cc2)c2ccc(-c3ccc(C(F)(F)F)cc3)cc2c1	cell-free assay, competition with immobilised ligand	1 µM	100%
CN(C)c1nccc(-c2cnc3ncccn23)n1	binding	1 µM	46%
C[C@@H]1CN(c2ccc3ncc(-c4ccc5[nH]nc(C6CC6)c5c4)n3n2)C[C@H](C)O1	binding, competition with immobilised ligand	50 nM	75%
CNCc1ccccc1-c1csc([C@@H](C)Nc2nc(C)nc3cc(OC)c(OC)cc23)c1	cell-free assay, competition with immobilised ligand	1 µM	63%
C[C@H]1CCN(c2nccc(-c3cnn4ncccc34)n2)C1	binding	1 µM	2.3%
CCCOc1ccc([C@H]2[C@H](C(=O)O)[C@@H](c3ccc4c(c3)OCO4)CN2CC(=O)Nc2c(CC)cccc2CC)cc1	cell-free assay, competition with immobilised ligand	1 µM	74%
O=C(NCCCN1CCOCC1)c1ccc(Nc2ncc(Cl)c(-c3ccc(Cl)s3)n2)cc1	binding, competition with immobilised ligand	1 µM	55%
COCCOc1nc(-c2ccc(Cl)nc2)nc2c1CN(C(=O)c1ncn3ccccc13)CC2	cell-free assay, competition with immobilised ligand	0.1 µM	100%
O=C(c1ccc(Nc2nccc(-c3cc4ccccc4s3)n2)cc1)N1CCC(N2CCCC2)CC1	binding, competition with immobilised ligand	1 µM	4.6%
